Jurkat viability – reduces viability or proliferation of Jurkat cells | Jurkat E6.1 viability, ATP luminescence, 48 h | inhibition, % at 4 µM | 1.2% of 56,000 active;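 active means inhibition above the mean inhibition of all tested compounds plus 3 SD, cut at about 28% in these data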
S1P1 ag-PAM – S1P1 (human) agonism or agonism potentiation. P21453. S1P1 CRE-bla cells, forskolin, beta-lactamase FRET, potentiator mode; S1P1 agonist co-added at EC20, 2 nM; 100% = saturating reference agonist, 0% = basal. activation, % at 9.5 µM. 0.57% of 56,000 active;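 active means activation above a cutoff set at the mean activation of all tested compounds plus 3 SD, cut at about 54% in these data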;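 further: forskolin at 4 µM as EC80 and the EC20 agonist is SEW2871; 100% = SEW2871 at its EC100 plus forskolin at EC80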
Target sequence (P21453 whole entry, looked up): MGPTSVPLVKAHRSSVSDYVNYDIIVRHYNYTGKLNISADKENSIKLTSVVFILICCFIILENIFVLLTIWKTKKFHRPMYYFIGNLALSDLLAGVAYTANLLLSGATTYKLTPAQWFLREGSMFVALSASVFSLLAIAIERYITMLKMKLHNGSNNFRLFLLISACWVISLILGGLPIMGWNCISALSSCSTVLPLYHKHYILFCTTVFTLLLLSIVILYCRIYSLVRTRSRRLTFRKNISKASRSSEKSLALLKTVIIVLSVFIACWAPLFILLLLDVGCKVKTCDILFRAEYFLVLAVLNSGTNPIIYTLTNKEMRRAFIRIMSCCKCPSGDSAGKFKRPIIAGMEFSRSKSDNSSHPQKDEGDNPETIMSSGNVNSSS
HEK293 NFkB inh – inhibitors of the PMA/ionomycin-induced NF-kB reporter in HEK293 cells. HEK-293 NF-kB luciferase reporter, luminescence. 0.21% of 62,000 active. inhibition, % at 3 µM. AID 465;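 active means inhibition above the mean of all tested compounds plus 3 SD, cut at about 40% in these data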;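 further: 0% = stimulated DMSO wells and 100% = 10 µM reference inhibitor 5653914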
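Timing: 1 h pretreatment, 16 h stimulation, 37 °C; system: HEK-293 cells with stable firefly luciferase reporter driven by four HIV NF-kB elements; doses: 3 µM once, 0.30% DMSO; measured by: luciferase luminescence; control set: DMSO and 10 µM reference inhibitor; repeats: single test; reagent: PMA plus ionomycin mix as NF-kB-activating stimulus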
SKBR3 24h inh – SK-BR-3 proliferation inhibitors; SK-BR-3 viability, CellTiter-Glo ATP luminescence, 24 h; stronger effect = lower value; AID 847; viability, % at 10 µM; 0.47% of 41,000 active;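 active means viability at or below the median of all test compounds minus 3 SD, in both replicates if run twice, cut at about 45% in these data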;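 further: 100% = median untreated cell wells and 0% = median positive control drug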
Numbers without * were called inactive. Rows were chosen to be rich in hits. Some 1.9% of all compounds tested hit in one or more screens of this group.

What do the screens show for `CCOC(=O)c1sc2ncnc(N3CCN(C(=O)OCC)CC3)c2c1C`?
Jurkat viability: -1; S1P1 ag-PAM: -12; HEK293 NFkB inh: -4; SKBR3 24h inh: 42*

Results for Nc1nonc1-c1nc2ccccc2n1CC(=O)NC1CCCC1 ?
Jurkat viability: 2; S1P1 ag-PAM: -6; HEK293 NFkB inh: 20

How did O=C1NCC(O)=C1C=NCCCO do in these assays?
Jurkat viability: -3; S1P1 ag-PAM: -24; HEK293 NFkB inh: 1; SKBR3 24h inh: 31*

How did O=c1cc(-c2c(F)c(F)c(F)c(F)c2F)oc2c(F)c(F)c(F)c(F)c12 do in these assays?
HEK293 NFkB inh: 6; SKBR3 24h inh: 34*

How did Cc1cc(NO)nc(-c2ccc(Br)cc2)n1 do in these assays?
Jurkat viability: 34*; S1P1 ag-PAM: -12; HEK293 NFkB inh: -20

What do the screens show for `O=C(c1c(Cl)cccc1Cl)N1CCN(c2ccccn2)CC1`?
Jurkat viability: 4; S1P1 ag-PAM: 21; HEK293 NFkB inh: 12; SKBR3 24h inh: 81

What do the screens show for `COc1ccc(CCN(C)CCCC(C#N)(c2ccc(OC)c(OC)c2)C(C)C)cc1OC` (stereo not drawn)?
S1P1 ag-PAM: -2; SKBR3 24h inh: 84

Results for COCCOC(=O)c1[nH]c2c(c1C)C(=O)CC(c1ccc(F)cc1)C2 (stereo not drawn) ?
Jurkat viability: 75*; S1P1 ag-PAM: 29; HEK293 NFkB inh: 8

How did CCCc1cc(C(N)=O)c(NC(=O)c2cc(C)on2)s1 do in these assays?
Jurkat viability: -3; S1P1 ag-PAM: 15; HEK293 NFkB inh: -19; SKBR3 24h inh: 82

How did CC(C)C(=O)Nc1ccc(C(=O)NCc2cccnc2)cc1 do in these assays?
Jurkat viability: 82*; S1P1 ag-PAM: -22; HEK293 NFkB inh: 12; SKBR3 24h inh: 89

How did COc1ccc(C2NC(=O)NC3=C2CCc2ccccc23)cc1 (stereo not drawn) do in these assays?
Jurkat viability: 72*; S1P1 ag-PAM: -17; HEK293 NFkB inh: 0; SKBR3 24h inh: 78

How did Cc1nnc(NC(=O)c2ccc(S(=O)(=O)N3CCCCCC3)cc2)o1 do in these assays?
Jurkat viability: 9; S1P1 ag-PAM: 11; HEK293 NFkB inh: 30; SKBR3 24h inh: 89

What do the screens show for `CCCCCCC(=O)N1CCC(c2nc3c(nnn3Cc3ccccc3Cl)c(=O)[nH]2)CC1`?
Jurkat viability: 4; S1P1 ag-PAM: -34; HEK293 NFkB inh: -10; SKBR3 24h inh: 92

Results for CC(C)CN(CC(C)C)C(=O)CS(=O)(=O)Cc1ccccc1 ?
Jurkat viability: 5; S1P1 ag-PAM: -7; HEK293 NFkB inh: 20; SKBR3 24h inh: 105

What do the screens show for `COc1ccc2c3c(cccc13)NN=C2C`?
Jurkat viability: 2; S1P1 ag-PAM: 7; HEK293 NFkB inh: 7

How did COc1cc(NC(=O)c2cccc3c2C(=O)N(Cc2cccnc2)C3)cc(OC)c1OC do in these assays?
Jurkat viability: -6; S1P1 ag-PAM: -25; HEK293 NFkB inh: 58*

Results for CCN(CC)c1ccc(NC(=O)c2ccccc2F)cc1 ?
Jurkat viability: 57*; S1P1 ag-PAM: 23; HEK293 NFkB inh: -28; SKBR3 24h inh: 88

What do the screens show for `O=C(CCc1ccccc1)Nc1nnc(-c2cccs2)o1`?
Jurkat viability: 12; S1P1 ag-PAM: -7; HEK293 NFkB inh: 2

What do the screens show for `Cc1nnc(SCC(=O)NCCN2C(=O)CSC2=O)s1`?
Jurkat viability: -5; S1P1 ag-PAM: -4; HEK293 NFkB inh: 8

Results for CN(C)C(=O)CCc1nc(-c2ccc(C(C)(C)C)cc2)no1 ?
Jurkat viability: 4; S1P1 ag-PAM: -3; HEK293 NFkB inh: 16; SKBR3 24h inh: 91

How did CC(=O)Nc1ccc(S(=O)(=O)NC(=O)C23CC4CC(CC(C4)C2)C3)cc1 do in these assays?
Jurkat viability: 4; S1P1 ag-PAM: -8; HEK293 NFkB inh: 8

Results for CC(C)N=c1cc2n(-c3ccc(Cl)cc3)c3ccccc3nc-2cc1Nc1ccc(Cl)cc1 ?
S1P1 ag-PAM: -9; SKBR3 24h inh: 93

How did O=C(NCC1CCCO1)C1CC(c2ccc(Cl)c(Cl)c2)=NO1 (stereo not drawn) do in these assays?
Jurkat viability: 3; HEK293 NFkB inh: 5; SKBR3 24h inh: 87

How did CCN(C(=O)C1CCCCC1)c1nnc(-c2cccnc2)s1 do in these assays?
Jurkat viability: 2; S1P1 ag-PAM: 99*; HEK293 NFkB inh: 5; SKBR3 24h inh: 112

Results for C=CCN(C(=O)c1ccccc1)c1ccc(OC)cc1 ?
Jurkat viability: 49*; HEK293 NFkB inh: 4

How did CCOC(=O)c1ccccc1NC(=O)Cn1c(-c2nonc2N)nc2ccccc21 do in these assays?
Jurkat viability: 98*; S1P1 ag-PAM: -19; HEK293 NFkB inh: 47*; SKBR3 24h inh: 68

How did Oc1c(CN2CCCCC2)cc(Br)c2cccnc12 do in these assays?
Jurkat viability: 49*; S1P1 ag-PAM: 15; HEK293 NFkB inh: 19; SKBR3 24h inh: 39*

What do the screens show for `CC(C)(C)OC(=O)N[C@@H](Cc1ccccc1)c1nnc(S(=O)(=O)Cc2cccc(F)c2)o1`?
Jurkat viability: 20; S1P1 ag-PAM: 70*; HEK293 NFkB inh: 3; SKBR3 24h inh: 127

What do the screens show for `C=CCOn1c(=O)c(=O)n(OCc2ccccc2)c2ccccc21`?
Jurkat viability: 1; S1P1 ag-PAM: 5; HEK293 NFkB inh: 12; SKBR3 24h inh: 99

Results for CCC(C)Oc1ccccc1C1CC(=O)NC2=C1C(=O)CCC2 (stereo not drawn) ?
Jurkat viability: 40*; S1P1 ag-PAM: -30; HEK293 NFkB inh: 9; SKBR3 24h inh: 87

How did COCCn1c(C)cc(C(=O)CSc2n[nH]c(N)n2)c1C do in these assays?
Jurkat viability: -6; S1P1 ag-PAM: -12; HEK293 NFkB inh: 9; SKBR3 24h inh: 102

Results for Cc1cc(C(=O)COC(=O)c2csc3c2CCCC3)c(C)n1C ?
Jurkat viability: -4; S1P1 ag-PAM: 79*; HEK293 NFkB inh: -7

What do the screens show for `CC(c1ccccc1)N1CNc2c(c(=O)n(C)c(=O)n2C)C1` (stereo not drawn)?
Jurkat viability: 1; HEK293 NFkB inh: 12; SKBR3 24h inh: 133

How did COCC(C)NC(=O)CCS(=O)(=O)c1nc(-c2ccc(OC)cc2)cc(C(F)(F)F)n1 (stereo not drawn) do in these assays?
Jurkat viability: 6; S1P1 ag-PAM: 16; HEK293 NFkB inh: -2; SKBR3 24h inh: inconclusive

How did COC(=O)c1cc2oc3ccccc3c2n1CC(=O)Nc1ccccc1OC do in these assays?
Jurkat viability: 9; S1P1 ag-PAM: -3; HEK293 NFkB inh: 7

What do the screens show for `COc1ccccc1OC(=O)c1ccc(SC)cc1OC`?
Jurkat viability: 0; S1P1 ag-PAM: 10; HEK293 NFkB inh: -2

What do the screens show for `Fc1ccc(-c2cc(C(F)(F)F)nc(N3CCCCC3)n2)cc1`?
HEK293 NFkB inh: 3; SKBR3 24h inh: 80

Results for C=CCn1c(SCn2nnc3ccccc3c2=O)nc2scc(-c3cccs3)c2c1=O ?
Jurkat viability: 6; S1P1 ag-PAM: -9; HEK293 NFkB inh: 15

Screening data from PubChem BioAssay.
